Laboratory results as given in ChEMBL document CHEMBL5143666, “Insights into the anticancer activity of chiral alkylidene-β-lactams and alkylidene-γ-lactams: Synthesis and biological investigation” (Bioorg Med Chem, 2022).
Calls of active or inactive are those of the source. The rule behind the calls is not given here.

How the values were obtained:
A-375 [1] = assay: Cytotoxicity against human A375 cells after 48 hrs by MTT assay; assay type: functional, cell-based; settings: A-375, 48 h
Summary of the method: (§1)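 Cells seeded at 1×10^5 per well, attached overnight, then exposed to serial dilutions from 10 mM DMSO stocks (vehicle control 1% DMSO) for 48 or 72 h; triplicate wells. MTT 0.5 mg/mL, 4 h at 37 °C; formazan dissolved in acid isopropanol, absorbance read. IC50 from sigmoidal variable-slope fit of % metabolic activity vs log concentration; ≥2 independent experiments.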

OE19 [2] = assay: Cytotoxicity against human OE19 cells after 48 hrs by MTT assay; assay type: functional, cell-based; settings: OE19, 48 h; summary of the method: as §1
OE19 [3] = assay: Cytotoxicity against human OE19 cells after 72 hrs by MTT assay; assay type: functional, cell-based; settings: OE19, 72 h; summary of the method: as §1
HT-1080 = assay: Cytotoxicity against human HT-1080 cells after 48 hrs by MTT assay; assay type: functional, cell-based; settings: HT-1080, 48 h; summary of the method: as §1
NCI-H1299 = assay: Cytotoxicity against human H1299 cells after 48 hrs by MTT assay; assay type: functional, cell-based; settings: NCI-H1299, 48 h; summary of the method: as §1
A-375 [4] = assay: Induction of apoptosis in human A375 cells assessed as viable cells at 10 uM after 48 hrs by annexin-v and PI staining based flow cytometry analysis (reference value: 93.63 +/- 1.37%); assay type: functional; settings: read-out: Activity
A-375 [5] = assay: Induction of apoptosis in human A375 cells assessed as late apoptotic cells at 10 uM after 48 hrs by annexin-v and PI staining based flow cytometry analysis (reference value: 1.83 +/- 0.41%); assay type: functional
A-375 [6] = assay: Induction of apoptosis in human A375 cells assessed as necrotic cells at 10 uM after 48 hrs by annexin-v and PI staining based flow cytometry analysis (reference value: 1.17 +/- 0.41%); assay type: functional
A-375 [7] = assay: Induction of cell cycle arrest in human A375 assessed as number of cells at G1 phase at 10 uM after 48 hrs by flow cytometry (reference value: 83.5 +/- 1.87 %); assay type: functional
A-375 [8] = assay: Induction of cell cycle arrest in human A375 assessed as number of cells at G2/M phase at 10 uM after 48 hrs by flow cytometry (reference value: 5.17 +/- 0.75 %); assay type: functional
A-375 [9] = assay: Effect on reactive oxygen production in human A375 cells assessed as decrease in peroxide level at 10 uM after 48 hrs by DCFH2-DA staining based spectrophotometry; assay type: functional, cell-based
Summary of the method: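 A375 cells (5×10^5) attached overnight, exposed at 5 or 10 μM for 8 or 48 h. Intracellular peroxides measured with 5 μM DCFH2-DA, 45 min at 37 °C in the dark; after washing, fluorescence read at ex 485 / em 528 nm. Mean ± SD of two independent experiments in duplicate.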

[10] = target: Matrix metalloproteinase-9 (Homo sapiens) (UniProt P14780); assay: Inhibition of MMP9 in human HT-1080 cells at 10 uM by gelatin zymography; assay type: cell-based
A-375 [11] = assay: Induction of cell cycle arrest in human A375 assessed as number of cells at S phase at 10 uM after 48 hrs by flow cytometry (reference value: 11.33 +/- 1.86 %)
A-375 [12] = assay: Induction of apoptosis in human A375 assessed as formation of bleb at 5 to 10 uM after 48 hrs by May-Grunwald- Giemsa staining based optical microscopic analysis; assay type: functional, cell-based; settings: dose 5-10 µM
Summary of the method: (§2)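 A375 cells exposed to 5 or 10 μM for 48 h, stained with May-Grünwald Giemsa and examined by optical microscopy at 50x. Representative images taken at random for each condition.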

A-375 [13] = assay: Induction of apoptosis in human A375 assessed as loss of cell integrity at 5 to 10 uM after 48 hrs by May-Grunwald- Giemsa staining based optical microscopic analysis; assay type: functional; settings: dose 5-10 µM; summary of the method: as §2
A-375 [14] = assay: Induction of cell cycle arrest in human A375 assessed as number of cells at G1 phase at 5 uM after 48 hrs by flow cytometry (reference value: 83.5 +/- 1.87 %); assay type: functional
A-375 [15] = assay: Induction of cell cycle arrest in human A375 assessed as number of cells at S phase at 5 uM after 48 hrs by flow cytometry (reference value: 11.33 +/- 1.86 %); assay type: functional
A-375 [16] = assay: Induction of cell cycle arrest in human A375 assessed as number of cells at G2/M phase at 5 uM after 48 hrs by flow cytometry (reference value: 5.17 +/- 0.75 %); assay type: functional

Chain of Matrix metalloproteinase-9 (Homo sapiens) (P14780 whole entry): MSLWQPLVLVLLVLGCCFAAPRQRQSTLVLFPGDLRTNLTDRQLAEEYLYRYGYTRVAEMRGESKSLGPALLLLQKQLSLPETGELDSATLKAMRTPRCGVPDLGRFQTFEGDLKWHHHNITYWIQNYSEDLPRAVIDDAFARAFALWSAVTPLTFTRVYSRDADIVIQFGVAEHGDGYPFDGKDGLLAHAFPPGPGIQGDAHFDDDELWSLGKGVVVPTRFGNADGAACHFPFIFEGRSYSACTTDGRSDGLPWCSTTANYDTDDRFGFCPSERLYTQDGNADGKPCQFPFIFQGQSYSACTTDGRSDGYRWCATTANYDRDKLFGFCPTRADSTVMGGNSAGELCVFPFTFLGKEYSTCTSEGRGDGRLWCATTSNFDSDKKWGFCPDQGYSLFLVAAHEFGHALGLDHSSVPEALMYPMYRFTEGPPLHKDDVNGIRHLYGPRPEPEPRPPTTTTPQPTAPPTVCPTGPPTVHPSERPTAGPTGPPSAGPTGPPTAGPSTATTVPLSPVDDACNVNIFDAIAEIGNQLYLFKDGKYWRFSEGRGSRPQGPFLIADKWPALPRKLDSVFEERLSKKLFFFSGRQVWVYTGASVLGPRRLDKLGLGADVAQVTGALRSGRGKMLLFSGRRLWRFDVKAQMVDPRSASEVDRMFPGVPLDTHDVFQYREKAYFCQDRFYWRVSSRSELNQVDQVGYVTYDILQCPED

SMILES | IC50 (A-375 [1]) | IC50 (OE19 [2]) | IC50 (HT-1080) | IC50 (NCI-H1299) | inhibition [10] | further results
CCOC(=O)/C=C1/C(=O)N2[C@@H]1SC(C)(C)[C@@H]2C(=O)OC(c1ccccc1)c1ccccc1 | 7 µM | 11.2 µM | 25.1 µM | 15 µM | Active | IC50 (OE19 [3]): 5.3 µM; viability at 10 µM (A-375 [4]): 63%; Activity (A-375 [5]): 11.5%; Activity (A-375 [6]): 20.8%; Activity (A-375 [7]): 61.65%; Activity (A-375 [8]): 12.5%; Activity (A-375 [9]): Active; Activity (A-375 [11]): 25.75%
CC1(C)S[C@@H]2/C(=C\C(=O)c3ccc(F)cc3)C(=O)N2[C@H]1C(=O)OC(c1ccccc1)c1ccccc1 | 17.8 µM | 12.1 µM | 11.2 µM | 25.2 µM | Active | IC50 (OE19 [3]): 10.7 µM
CC1(C)[C@H](C(=O)OC(c2ccccc2)c2ccccc2)N2C(=O)/C(=C/C(=O)c3ccc([N+](=O)[O-])cc3)[C@H]2[S+]1[O-] (some centres undefined) | 48.2 µM | 92.4 µM | – | – | – | –
CC1(C)S[C@@H]2/C(=C\C(=O)OC(c3ccccc3)c3ccccc3)C(=O)N2[C@H]1C(=O)OC(c1ccccc1)c1ccccc1 | 9.1 µM | 21.6 µM | 15.2 µM | 22.4 µM | Active | viability at 10 µM (A-375 [4]): 73.5%; Activity (A-375 [5]): 7.75%; Activity (A-375 [6]): 14.75%; Activity (A-375 [7]): 67.67%; Activity (A-375 [8]): 13%; Activity (A-375 [9]): Active; Activity (A-375 [11]): 15.33%
CC(=O)/C=C1\C[C@H]2SC(C)(C)[C@H](C(=O)OC(c3ccccc3)c3ccccc3)N2C1=O | > 100 µM | > 100 µM | > 100 µM | > 100 µM | – | –
CC1(C)[C@H](C(=O)OC(c2ccccc2)c2ccccc2)N2C(=O)/C(=C/C(=O)c3ccccc3)[C@H]2S1(=O)=O | 17.5 µM | 53.1 µM | 19.5 µM | 50.1 µM | – | –
CC1(C)S[C@@H]2/C(=C\C(=O)OCc3ccccc3)C(=O)N2[C@H]1C(=O)OC(c1ccccc1)c1ccccc1 | 7.1 µM | 8.2 µM | 11.7 µM | 9.4 µM | Active | IC50 (OE19 [3]): 4.6 µM; viability at 10 µM (A-375 [4]): 56.2%; Activity (A-375 [5]): 13%; Activity (A-375 [6]): 24%; Activity (A-375 [12]): Active; Activity (A-375 [13]): Active; Activity (A-375 [14]): 71.25%; Activity (A-375 [15]): 19.5%; Activity (A-375 [16]): 8.75%; Activity (A-375 [7]): 58.33%; Activity (A-375 [8]): 12%; Activity (A-375 [9]): Active; Activity (A-375 [11]): 29.67%
CC(=O)/C=C1/C(=O)N2[C@@H]1SC(C)(C)[C@@H]2C(=O)OC(c1ccccc1)c1ccccc1 | 63 µM | 51.9 µM | 20.8 µM | 24.2 µM | – | –
CC1(C)S[C@@H]2/C(=C\C(=O)c3ccc([N+](=O)[O-])cc3)C(=O)N2[C@H]1C(=O)OC(c1ccccc1)c1ccccc1 | 50.3 µM | 44.1 µM | – | – | – | –
CC1(C)S[C@@H]2/C(=C\C(=O)c3cc(F)cc(F)c3)C(=O)N2[C@H]1C(=O)OC(c1ccccc1)c1ccccc1 | 19.1 µM | 17.6 µM | – | – | – | –
COC(=O)/C=C1/C(=O)N2[C@@H]1SC(C)(C)[C@@H]2C(=O)OC(c1ccccc1)c1ccccc1 | 24.6 µM | 20.2 µM | – | – | – | –
CC1(C)S[C@@H]2/C(=C\C(=O)c3ccc(C(F)(F)F)cc3)C(=O)N2[C@H]1C(=O)OC(c1ccccc1)c1ccccc1 | 26.7 µM | 15.6 µM | – | – | – | –
CC1(C)S[C@@H]2/C(=C\C(=O)c3ccc4ccccc4c3)C(=O)N2[C@H]1C(=O)OC(c1ccccc1)c1ccccc1 | 36.5 µM | 19.5 µM | – | – | – | –
CC1(C)S[C@@H]2/C(=C\C(=O)c3ccc(Br)cc3)C(=O)N2[C@H]1C(=O)OC(c1ccccc1)c1ccccc1 | 29.7 µM | 13.8 µM | – | – | – | –
CC1(C)S[C@@H]2/C(=C\C(=O)c3ccccc3)C(=O)N2[C@H]1C(=O)OC(c1ccccc1)c1ccccc1 | 22.8 µM | 12.8 µM | 21.1 µM | 39 µM | Active | IC50 (OE19 [3]): 8.6 µM
CC1(C)[C@H](C(=O)OC(c2ccccc2)c2ccccc2)N2C(=O)/C(=C/C(=O)c3ccccc3)[C@H]2[S+]1[O-] (some centres undefined) | 4.5 µM | 23.7 µM | 65.5 µM | 92.4 µM | – | viability at 10 µM (A-375 [4]): 89.2%; Activity (A-375 [5]): 4.17%; Activity (A-375 [6]): 3%
CC1(C)S[C@@H]2C/C(=C\C(=O)c3ccccc3)C(=O)N2[C@H]1C(=O)OC(c1ccccc1)c1ccccc1 | > 100 µM | 73.3 µM | – | – | 61.4% | –
CC1(C)[C@H](C(=O)OC(c2ccccc2)c2ccccc2)N2C(=O)/C(=C/C(=O)c3ccc([N+](=O)[O-])cc3)[C@H]2S1(=O)=O | 76.7 µM | 95.5 µM | – | – | – | –
CC1(C)S[C@@H]2/C(=C\C(=O)c3ccco3)C(=O)N2[C@H]1C(=O)OC(c1ccccc1)c1ccccc1 | 26 µM | 54.3 µM | 45.5 µM | 61.5 µM | – | –
COC(=O)/C=C1\C[C@H]2SC(C)(C)[C@H](C(=O)OC(c3ccccc3)c3ccccc3)N2C1=O | > 100 µM | 99.7 µM | – | – | 52.9% | –
CC1(C)S[C@@H]2/C(=C\C(=O)c3cc(C(F)(F)F)cc(C(F)(F)F)c3)C(=O)N2[C@H]1C(=O)OC(c1ccccc1)c1ccccc1 | 39.2 µM | 48.5 µM | – | – | – | –
CC1(C)S[C@@H]2/C(=C\C(=O)c3ccc(Cl)cc3)C(=O)N2[C@H]1C(=O)OC(c1ccccc1)c1ccccc1 | 48.6 µM | 14.6 µM | – | – | – | –
